From article PMC12583737 (Nature Communications, 2025) come the findings set out here.

One assay deals with V5-tagged FBXO22. The assay can be described thus: Cellular thermal stability shift assay. It is filed as binding. The note with it: lysates of HCC515 expressing V5-tagged FBXO22. In a few lines:
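It got 10 µM neddylation inhibitor for 10 min, then compound or DMSO for 30 min at room temperature. Aliquots were heated 3 min across 38–71 °C in 3-degree steps and cleared at 20,000 g. Soluble V5-FBXO22 was read by anti-V5 immunoblot.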

For assay [1], the system named is SMARCA2-nanoLuc and FBXO22-HaloTag. The assay can be described thus: SMARCA2/FBXO22 NanoBRET ternary complex assay in FBXO22 knockout HCC515 cells. The note with it: FBXO22 knockout HCC515, overnight, 10 µM MLN4924. It is filed as cell-based. The procedure, abridged:
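FBXO22-knockout HCC515 cells were transiently co-transfected with SMARCA2-NanoLuc and FBXO22-HaloTag at a 1:20 ratio (FuGENE HD). They were replated next day at 25,000 per well with or without HaloTag 618 ligand and left overnight. Cells were pretreated 1 h with 10 µM MLN4924, which was kept throughout, then dosed with test compound or a control PROTAC for 24 h. Emissions at 460/618 nm were read 10 min after substrate. Ratio ×1000 gave mBU, with the no-ligand value subtracted. Mean ± sd, n = 2–6.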

`Nc1nnc(-c2ccccc2O)cc1N1CC2CCC(C1)N2c1ccnc(F)c1` [Compound 7]: the “thermal stability of FBXO22” value in the assay on V5-tagged FBXO22 is “not observed”.
On to `Cc1ncsc1-c1ccc([C@H](C)NC(=O)[C@@H]2C[C@@H](O)CN2C(=O)[C@@H](c2cc(N3CCC(CN4CCC(OC5CC(Oc6cc(N7C8CCC7CN(c7cc(-c9ccccc9O)nnc7N)C8)ccn6)C5)CC4)CC3)no2)C(C)C)cc1` (some centres unmarked) [Compound A947], for which the “BRET signal (ternary complex SMARCA2/FBXO22)” value in assay [1] was “not observed”.
